As a reminder, the Ki is the dissociation constant of the complex between target and ligand, obtained from inhibition or displacement. The term logP denotes a log measure of how a compound divides between an organic and an aqueous phase.

Among the data in ChEMBL document CHEMBL3392971, “Design and synthesis of protein kinase C epsilon selective diacylglycerol lactones (DAG-lactones)” (Eur J Med Chem, 2015) are Ki, Ratio Ki and logP values, retold here.

The target in series [1] is T1, Protein kinase C alpha type (Homo sapiens, UniProt P17252). The series can be described thus: Displacement of [20-3H] phorbol 12, 13-dibutylate from recombinant PKCalpha (unknown origin) in presence of nuclear membrane mimetic lipid mixture. The series is classed as cell membranes.
The target of series [2] is T2, Protein kinase C epsilon type (Homo sapiens, UniProt Q02156).
T2 sequence (Q02156 whole entry): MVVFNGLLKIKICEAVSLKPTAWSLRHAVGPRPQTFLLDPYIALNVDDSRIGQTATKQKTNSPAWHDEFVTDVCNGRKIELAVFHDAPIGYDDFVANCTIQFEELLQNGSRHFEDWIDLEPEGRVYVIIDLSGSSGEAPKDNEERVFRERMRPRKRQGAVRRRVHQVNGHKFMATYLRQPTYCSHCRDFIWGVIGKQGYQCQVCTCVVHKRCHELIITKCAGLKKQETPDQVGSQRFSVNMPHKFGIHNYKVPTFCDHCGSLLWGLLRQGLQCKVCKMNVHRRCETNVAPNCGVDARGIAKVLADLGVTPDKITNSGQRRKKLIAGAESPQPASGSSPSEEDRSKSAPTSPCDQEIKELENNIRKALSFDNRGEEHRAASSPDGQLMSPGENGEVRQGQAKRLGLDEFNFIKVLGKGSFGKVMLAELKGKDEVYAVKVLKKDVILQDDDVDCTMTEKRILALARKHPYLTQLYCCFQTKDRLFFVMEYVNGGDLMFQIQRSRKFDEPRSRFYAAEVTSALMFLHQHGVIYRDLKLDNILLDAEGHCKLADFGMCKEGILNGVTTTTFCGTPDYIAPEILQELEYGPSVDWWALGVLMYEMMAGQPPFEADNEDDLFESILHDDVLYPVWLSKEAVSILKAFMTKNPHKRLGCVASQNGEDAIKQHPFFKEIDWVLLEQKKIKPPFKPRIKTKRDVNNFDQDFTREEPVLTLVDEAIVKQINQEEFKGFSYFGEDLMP
The series can be described thus: Displacement of [20-3H] phorbol 12, 13-dibutylate from recombinant PKCepsilon (unknown origin) in presence of nuclear membrane mimetic lipid mixture. Type of series: cell membranes.

For series [3], the species on record is Homo sapiens. The series can be described thus: Selectivity index, ratio of Ki for recombinant PKCalpha (unknown origin) in presence of nuclear membrane mimetic lipid mixture to Ki for recombinant PKCepsilon (unknown origin) in presence of nuclear membrane mimetic lipid mixture. The series is classed as cell membranes. In outline: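 Ki values for recombinant PKC-alpha and PKC-epsilon were each measured by competition with [20-3H]PDBu in the nuclear-membrane-mimetic lipid mix (POPC/POPE/POPS/POPI/cholesterol 61:21:4:7:6). The ratio is PKC-alpha Ki divided by PKC-epsilon Ki.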

Series [4] concerns the target T1, Protein kinase C alpha type. The series can be described thus: Displacement of [20-3H] phorbol 12, 13-dibutylate from recombinant PKCalpha (unknown origin) in presence of 100 ug/ml 100% phosphatidylserine.
For series [5], the target named is T2, Protein kinase C epsilon type. Kind of series: Displacement of [20-3H] phorbol 12, 13-dibutylate from recombinant PKCepsilon (unknown origin) in presence of 100 ug/ml 100% phosphatidylserine.
The species entered for series [6] is Homo sapiens. The series can be described thus: Selectivity index, ratio of Ki for recombinant PKCalpha (unknown origin) in presence of 100 ug/ml 100% phosphatidylserine to Ki for recombinant PKCepsilon (unknown origin) in presence of 100 ug/ml 100% phosphatidylserine.
Series [7] is described as follows: Lipophilicity, log P of the compound. The series is classed as physicochemical. As to conditions: octanol/water.

Molecules are shown by their SMILES.

For `CC(C)C/C=C1\CC(CO)(COC(=O)CC(CC(C)C)CC(C)C)OC1=O` (configuration not stated), the inhibition constant (Ki) in series [1] is 15.4 nM; in series [2], 3 nM; in series [4], 2.78 nM; in series [5] it was 1.21 nM. Besides, the Ratio Ki in the series filed under Homo sapiens [3] stood at 5.1; in the series listed under Homo sapiens [6], 2.3. In series [7] (read-out: logP), the logP came out at 5.06.

As for `CCCCCCCCCCCCCCCCCC(=O)OCC1(CO)C/C(=C\CC(C)C)C(=O)O1` (configuration not stated), the Ki in series [1] amounted to 99 nM; in series [2], 47 nM; in series [4], 30.8 nM; in series [5], 11.4 nM. In addition, the Ratio Ki in the series filed under Homo sapiens [3] was 2.1; in the series listed under Homo sapiens [6] it was 2.7. In addition, the logP in series [7] (read-out: logP) turned out to be 8.72.

With `CCCCCC1CC1CC1CC1CCCCCCCC(=O)OCC1(CO)C/C(=C/CC(C)C)C(=O)O1` (configuration not stated), the Ki in series [1] is 44 nM; in series [2], 30.7 nM; in series [4], 15.4 nM; in series [5] it was 9.8 nM. The Ratio Ki was 1.4 in the series listed under Homo sapiens [3] and 1.6 in the series listed under Homo sapiens [6]. Also, the logP in series [7] stood at 9.19.

As to `CCCCCCC#CC#CCCCCCCCC(=O)OCC1(CO)C/C(=C/CC(C)C)C(=O)O1` (configuration not stated), the Ki in series [1] was 44.8 nM; in series [2], 40.3 nM; in series [4], 9.8 nM; in series [5], 13.4 nM. Moreover, the Ratio Ki in the series listed under Homo sapiens [3] amounted to 1.1; in the series filed under Homo sapiens [6], 0.7. Also, the logP in series [7] (read-out: logP) was found to be 7.82.

On to `CCCCCC1OC1CC1OC1CCCCCCCC(=O)OCC1(CO)C/C(=C\CC(C)C)C(=O)O1` (configuration not stated), for which the Ki is 116 nM in series [1], 16.9 nM in series [2], 13.2 nM in series [4] and 7.46 nM in series [5]. Further, the Ratio Ki in the series listed under Homo sapiens [3] amounted to 6.9; in the series filed under Homo sapiens [6], 1.8. Besides, the logP in series [7] (read-out: logP) came out at 5.69.

On to `CCCCCC=CCC=CCCCCCCCC(=O)OCC1(CO)C/C(=C/CC(C)C)C(=O)O1` (configuration not stated), for which the Ki amounted to 26.2 nM in series [1], 19.5 nM in series [2], 7.05 nM in series [4] and 12.2 nM in series [5]. The Ratio Ki in the series listed under Homo sapiens [3] came to 1.3; in the series filed under Homo sapiens [6], 0.6. The logP in series [7] (read-out: logP) amounted to 8.29.

Regarding `CCCCC/C=C\C/C=C\CCCCCCC/C=C1\CC(CO)(COC(=O)C(C)(C)C)OC1=O` (configuration not stated), the Ki in series [1] worked out at 25.7 nM; in series [2], 5.2 nM; in series [4], 8.26 nM; in series [5], 4.1 nM. For the same compound, the Ratio Ki in the series filed under Homo sapiens [3] is 4.9; in the series filed under Homo sapiens [6], 2. The logP in series [7] (read-out: logP) was 8.25.

For the compound `CCCCCCCCC#CCCCCCCCC(=O)OCC1(CO)C/C(=C/CC(C)C)C(=O)O1` (configuration not stated), the Ki in series [1] is 38.7 nM; in series [2], 34.6 nM; in series [4], 12.6 nM; in series [5] it was 7.12 nM. Also, the Ratio Ki in the series listed under Homo sapiens [3] was 1.1; in the series listed under Homo sapiens [6] it was 1.8. The logP in series [7] (read-out: logP) amounted to 8.01.

For the compound `CCCCCC1CC1CC1CC1CCCCCCCC(=O)OCC1(CO)C/C(=C\CC(C)C)C(=O)O1` (configuration not stated), the inhibitory constant (Ki) in series [1] was 60 nM; in series [2], 19.8 nM; in series [4] it was 10.2 nM; in series [5], 5.5 nM. In addition, the figures for the Ratio Ki in the series listed under Homo sapiens [3] and in the series filed under Homo sapiens [6] were 3 and 1.9, respectively. In addition, in series [7], the logP stood at 9.19.

Turning to `CCCCCCCCC#CCCCCCCCC(=O)OCC1(CO)C/C(=C\CC(C)C)C(=O)O1` (configuration not stated), the Ki in series [1] stood at 43.8 nM; in series [2], 9.1 nM; in series [4], 8.7 nM; in series [5], 4.79 nM. In addition, the Ratio Ki came out at 4.8 in the series filed under Homo sapiens [3] and 1.8 in the series listed under Homo sapiens [6]. Further, the logP in series [7] (read-out: logP) came to 8.01.

As to `CCCCCC1CC1CC1CC1CCCCCCC/C=C1\CC(CO)(COC(=O)C(C)(C)C)OC1=O` (configuration not stated), the inhibition constant (Ki) in series [1] was 110 nM; in series [2], 41 nM; in series [4], 26.7 nM; in series [5], 8.3 nM. For the same compound, the Ratio Ki in the series listed under Homo sapiens [3] was found to be 2.7; in the series filed under Homo sapiens [6] it was 3.2. Also, in series [7], the lipophilicity (logP) was determined as 9.15.

Turning to `CCCCCCC#CC#CCCCCCCCC(=O)OCC1(CO)C/C(=C\CC(C)C)C(=O)O1` (configuration not stated), the Ki in series [1] was 60.8 nM; in series [2] it was 12.8 nM; in series [4] it was 8.31 nM; in series [5] it was 5.24 nM. Further, the Ratio Ki in the series filed under Homo sapiens [3] was 4.8; in the series listed under Homo sapiens [6] it was 1.6. Moreover, the logP in series [7] (read-out: logP) turned out to be 7.82.

Turning to `CCCCCC=CCC=CCCCCCCCC(=O)OCC1(CO)C/C(=C\CC(C)C)C(=O)O1` (configuration not stated), the Ki in series [1] is 24.7 nM; in series [2], 13.1 nM; in series [4] it was 4.33 nM; in series [5], 2.14 nM. For the same compound, the Ratio Ki in the series listed under Homo sapiens [3] was found to be 1.9; in the series listed under Homo sapiens [6], 2. The logP in series [7] (read-out: logP) amounted to 8.29.

With `CC(C)CC(C/C=C1\CC(CO)(COC(=O)C(C)(C)C)OC1=O)CC(C)C` (configuration not stated), the Ki in series [1] is 46 nM; in series [2], 1.43 nM; in series [4], 8.3 nM; in series [5], 1.03 nM. The values for the Ratio Ki in the series filed under Homo sapiens [3] and in the series listed under Homo sapiens [6] were 32.2 and 8.1, respectively.

Take `CCCCCC1CC1CC1CC1CCCCCCC/C=C1/CC(CO)(COC(=O)C(C)(C)C)OC1=O` (configuration not stated): the Ki in series [1] is 73 nM; in series [2], 58.8 nM; in series [4], 33.1 nM; in series [5], 15.2 nM. For the same compound, the values for the Ratio Ki in the series listed under Homo sapiens [3] and in the series filed under Homo sapiens [6] were 1.2 and 2.2, respectively. This compound returned a log partition coefficient (logP) in series [7] of 9.15.

Take `CC(C)C/C=C1/CC(CO)(COC(=O)CC(CC(C)C)CC(C)C)OC1=O` (configuration not stated): the Ki in series [1] was 57 nM; in series [2], 15.6 nM; in series [4] it was 4.74 nM; in series [5], 2.37 nM. Moreover, the Ratio Ki in the series filed under Homo sapiens [3] amounted to 3.6; in the series listed under Homo sapiens [6], 2. Also, the logP in series [7] (read-out: logP) stood at 5.06.

In the case of `CCCCCCCCCCCCCCCCCC(=O)OCC1(CO)C/C(=C/CC(C)C)C(=O)O1` (configuration not stated), the Ki in series [1] came out at 106 nM; in series [2], 34 nM; in series [4], 43.9 nM; in series [5], 19.3 nM. Besides, the Ratio Ki worked out at 3.1 in the series filed under Homo sapiens [3] and 2.3 in the series filed under Homo sapiens [6]. Also, in series [7] (read-out: logP), the logP was 8.72.

As to `CCCCCC1OC1CC1OC1CCCCCCCC(=O)OCC1(CO)C/C(=C/CC(C)C)C(=O)O1` (configuration not stated), the Ki in series [1] was 103 nM; in series [2], 63 nM; in series [4], 16.5 nM; in series [5] it was 16.3 nM. Besides, the Ratio Ki worked out at 1.6 in the series listed under Homo sapiens [3] and 1 in the series filed under Homo sapiens [6]. In series [7] (read-out: logP), the logP amounted to 5.69.

In the case of `CCCCC/C=C\C/C=C\CCCCCCC/C=C1/CC(CO)(COC(=O)C(C)(C)C)OC1=O` (configuration not stated), the Ki amounted to 31.1 nM in series [1], 9.6 nM in series [2], 7.2 nM in series [4] and 5.06 nM in series [5]. The values for the Ratio Ki in the series filed under Homo sapiens [3] and in the series listed under Homo sapiens [6] were 3.2 and 1.4, respectively. The logP in series [7] (read-out: logP) is 8.25.
